# Measured values pooled from the literature.
# Protocols differ between the studies behind these lines.
# Target: RAF proto-oncogene serine/threonine-protein kinase (RAF1, Homo sapiens, UniProt P04049)
Compound,observed,action,method,tested at,endpoint,result
N#Cc1ccc(NC(=O)Nc2ccccc2)cc1,cell-free assay,,competition with immobilised ligand,25 µM,remaining binding,98%
Cc1ccc(NC(=O)c2ccnc(C(F)(F)F)c2)cc1-c1cc(OCCO)nc(N2CCOCC2)c1,binding,,competition with immobilised ligand,1 µM,remaining binding,1.2%
Cc1cc(O)c(-c2ccc([C@@H](C)CN(C)C)cc2)c2c1[nH]c(=O)c1sccc12,enzyme activity,inhibitor,,0.1 µM,inhibition,7.07%
COc1ccc2oc(-c3ccc4nc(N)oc4c3)c/c(=N\c3ccccc3NC(=O)CCN)c2c1,binding,,,1 µM,remaining binding,104%
COc1ccc2[nH]c3c4[nH]c5ccc(OC)cc5c4c4c(c3c2c1)C(=O)NC4=O,binding,,competition with immobilised ligand,1 µM,remaining binding,100%
CCCCC(=O)Nc1ccc(-c2ccc3ncn(CCC)c(=O)c3c2)cn1,binding,,competition with immobilised ligand,0.5 µM,remaining binding,80%
C=CC(=O)N1CCC([C@@H]2CCNc3c(C(N)=O)c(-c4ccc(Oc5ccccc5)cc4)nn32)CC1,enzyme activity,inhibitor,,1 µM,inhibition,0%
C#Cc1cnc(Nc2ccnc(CO)c2)nc1Nc1ccccc1S(C)(=O)=NC#N (stereo not shown),cell-free assay,,,1 µM,remaining signal,85%
CO[C@@H]1[C@H](N(C)C(=O)c2ccccc2)C[C@H]2O[C@]1(C)n1c3ccccc3c3c4c(c5c6ccccc6n2c5c31)C(=O)NC4,enzyme activity,inhibitor,,1 µM,inhibition,0%
C#Cc1cc(-c2cc(Nc3nc(N[C@@H](C)c4ccc(F)cn4)ncc3Cl)n[nH]2)ccc1C=O,enzyme activity,inhibitor,,0.2 µM,inhibition,13.8%
